Reference: ChEMBL document CHEMBL1944559, “Phosphodiesterase inhibitors. Part 3: Design, synthesis and structure-activity relationships of dual PDE3/4-inhibitory fused bicyclic heteroaromatic-dihydropyridazinones with anti-inflammatory and bronchodilatory activity” (Bioorg Med Chem, 2012)

Experiments:
[1] = target: T1, cGMP-inhibited 3',5'-cyclic phosphodiesterase 3A (Homo sapiens, UniProt Q14432); experiment: Inhibition of human PDE3A catalytic domain
Summary of the method: (§1)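 IC50 determined in enzyme inhibition assays on the core catalytic domains of PDE3A and PDE4B, following previously reported protocols, from at least three experiments; roflumilast run as positive control.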

[2] = target: T2, 3',5'-cyclic-AMP phosphodiesterase 4B (Homo sapiens, UniProt Q07343); experiment: Inhibition of human PDE4B catalytic domain; summary of the method: as §1
T2 sequence (Q07343 whole entry, the tested form may be a part): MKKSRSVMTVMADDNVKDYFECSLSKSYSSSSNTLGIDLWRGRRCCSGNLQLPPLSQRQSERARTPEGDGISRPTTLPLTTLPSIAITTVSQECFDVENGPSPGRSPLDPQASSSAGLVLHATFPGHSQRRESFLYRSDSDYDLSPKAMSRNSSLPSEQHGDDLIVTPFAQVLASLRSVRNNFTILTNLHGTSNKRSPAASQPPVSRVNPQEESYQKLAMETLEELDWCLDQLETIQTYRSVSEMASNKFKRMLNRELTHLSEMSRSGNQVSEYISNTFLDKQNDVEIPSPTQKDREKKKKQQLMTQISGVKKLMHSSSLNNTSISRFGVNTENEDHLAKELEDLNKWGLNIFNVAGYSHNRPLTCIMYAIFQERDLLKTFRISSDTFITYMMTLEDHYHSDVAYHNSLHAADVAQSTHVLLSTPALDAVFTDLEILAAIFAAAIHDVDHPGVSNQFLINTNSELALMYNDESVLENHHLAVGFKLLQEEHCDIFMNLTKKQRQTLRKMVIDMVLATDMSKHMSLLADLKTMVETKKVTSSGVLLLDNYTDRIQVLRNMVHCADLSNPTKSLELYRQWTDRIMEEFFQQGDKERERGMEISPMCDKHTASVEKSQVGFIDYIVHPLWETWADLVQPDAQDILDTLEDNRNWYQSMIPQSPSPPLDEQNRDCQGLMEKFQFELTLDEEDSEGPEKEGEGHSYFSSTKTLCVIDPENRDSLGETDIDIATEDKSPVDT

Rattus norvegicus = experiment: Antiinflammatory activity in Wistar rat assessed as inhibition of LPS-induced TNFalpha release at 1 mg/kg, po; type: functional
Cavia porcellus [3] = experiment: Inhibition of histamine-induced bronchoconstriction in Hartley guinea pig at 0.1 mg/kg, iv administered 30 mins prior histamine challenge; type: functional
Summary of the method: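 Guinea pigs given compound iv at 0.1 mg/kg before histamine challenge; bronchoconstriction measured by an established procedure; result expressed as % inhibition of constriction relative to control.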

Cavia porcellus [4] = experiment: Inhibition of histamine-induced bronchoconstriction in Hartley guinea pig at 1 mg/kg, po administered 30 mins prior histamine challenge; type: functional
Summary of the method: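 Oral dosing at 1 mg/kg in guinea pigs before histamine challenge, by an established procedure; scored against control as ++ (≥70% inhibition of bronchoconstriction) or + (30–69%).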

[5] = target: T1, cGMP-inhibited 3',5'-cyclic phosphodiesterase 3A; experiment: Ratio of KCA-1450 IC50 to compound IC50 for human PDE3A catalytic domain
[6] = target: T2, 3',5'-cyclic-AMP phosphodiesterase 4B; experiment: Ratio of KCA-1450 IC50 to compound IC50 for human PDE4B catalytic domain

T1 sequence (Q14432 whole entry, the tested form may be a part): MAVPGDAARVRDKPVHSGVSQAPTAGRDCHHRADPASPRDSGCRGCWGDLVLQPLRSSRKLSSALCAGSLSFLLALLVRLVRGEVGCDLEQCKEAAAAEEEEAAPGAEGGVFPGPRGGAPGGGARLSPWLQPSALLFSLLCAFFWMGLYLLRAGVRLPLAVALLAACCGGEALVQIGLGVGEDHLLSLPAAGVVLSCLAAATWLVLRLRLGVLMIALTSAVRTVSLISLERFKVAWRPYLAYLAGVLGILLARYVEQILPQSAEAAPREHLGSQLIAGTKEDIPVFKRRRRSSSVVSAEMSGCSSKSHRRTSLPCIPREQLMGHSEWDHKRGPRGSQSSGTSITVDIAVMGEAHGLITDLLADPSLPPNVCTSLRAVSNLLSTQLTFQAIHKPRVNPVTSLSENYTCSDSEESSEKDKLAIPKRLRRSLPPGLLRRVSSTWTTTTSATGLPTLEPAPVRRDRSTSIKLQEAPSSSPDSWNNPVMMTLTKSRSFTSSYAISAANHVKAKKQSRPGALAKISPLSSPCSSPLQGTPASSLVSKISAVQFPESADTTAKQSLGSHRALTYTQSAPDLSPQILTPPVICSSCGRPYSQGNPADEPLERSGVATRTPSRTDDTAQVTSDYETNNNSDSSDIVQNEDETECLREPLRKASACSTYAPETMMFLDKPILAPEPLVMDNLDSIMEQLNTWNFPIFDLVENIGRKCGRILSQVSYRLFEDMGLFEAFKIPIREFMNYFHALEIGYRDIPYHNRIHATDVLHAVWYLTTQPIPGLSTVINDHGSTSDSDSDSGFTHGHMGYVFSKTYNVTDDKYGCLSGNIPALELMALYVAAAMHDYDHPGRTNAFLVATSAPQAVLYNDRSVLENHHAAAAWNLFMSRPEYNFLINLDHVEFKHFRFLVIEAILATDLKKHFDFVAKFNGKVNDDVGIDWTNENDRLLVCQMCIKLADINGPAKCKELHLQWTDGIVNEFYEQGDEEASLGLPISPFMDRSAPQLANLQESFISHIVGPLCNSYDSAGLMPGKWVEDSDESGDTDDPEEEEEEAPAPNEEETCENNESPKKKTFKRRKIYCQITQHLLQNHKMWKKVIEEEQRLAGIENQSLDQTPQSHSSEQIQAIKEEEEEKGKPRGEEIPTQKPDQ

Q: Which IC50 [1] does the source give for `COc1ccc(C2=NNC(=O)CC2C)c2nc(C(F)(F)F)nn12` (racemic) here?
A: Its IC50 is 10200 nM.

Q: What about the IC50 [2] of the same compound?
A: Its IC50 is 430 nM.

Q: How did the IC50 [1] turn out when `COc1ccc(C2=NNC(=O)CC2C)n2cc(C(F)(F)F)nc12` (racemic) was run?
A: The IC50 was 1450 nM.

Q: And the inhibition in vivo at 1 mg/kg (Rattus norvegicus)?
A: The inhibition in vivo at 1 mg/kg was 62%.

Q: What about the IC50 [2] of the same compound?
A: The IC50 was 260 nM.

Q: What about the inhibition in vivo at 0.1 mg/kg (Cavia porcellus [3]) of the same compound?
A: Its inhibition in vivo at 0.1 mg/kg is 99%.

Q: What about the inhibition in vivo at 1 mg/kg (Cavia porcellus [4]) of the same compound?
A: The inhibition in vivo at 1 mg/kg was > 30%.

Q: With `COc1ccc(C2=NNC(=O)CC2C)c2oc(C(F)(F)F)nc12` (racemic) as the compound, how does the IC50 [1] read?
A: Its IC50 is 5740 nM.

Q: What about the IC50 [2] of the same compound?
A: Its IC50 is 1010 nM.

Q: Which IC50 [1] does the source give for `COc1ccc(C2=NNC(=O)CC2C)c2nc(C(F)(F)F)oc12` (racemic) here?
A: Its IC50 is 6430 nM.

Q: And the IC50 [2]?
A: Its IC50 is 1520 nM.

Q: How did the IC50 [1] turn out when `COc1ccc(C2=NNC(=O)CC2C)c2sc(C(F)(F)F)nc12` (racemic) was run?
A: The IC50 was 150 nM.

Q: And the inhibition in vivo at 1 mg/kg (Rattus norvegicus)?
A: The inhibition in vivo at 1 mg/kg was 80%.

Q: What about the IC50 [2] of the same compound?
A: The IC50 was 21 nM.

Q: And the inhibition in vivo at 0.1 mg/kg (Cavia porcellus [3])?
A: The inhibition in vivo at 0.1 mg/kg was 97%.

Q: What about the Ratio IC50 [5] of the same compound?
A: Its Ratio IC50 is 16.

Q: What about the Ratio IC50 [6] of the same compound?
A: Its Ratio IC50 is 3.

Q: And the inhibition in vivo at 1 mg/kg (Cavia porcellus [4])?
A: The inhibition in vivo at 1 mg/kg was ≥ 70%.

Q: For `COc1ccc(C2=NNC(=O)CC2C)c2cc(C(F)(F)F)sc12` (racemic), which IC50 [1] is on record?
A: The IC50 was 2850 nM.

Q: And the IC50 [2]?
A: The IC50 was 280 nM.

Q: And the inhibition in vivo at 0.1 mg/kg (Cavia porcellus [3])?
A: Its inhibition in vivo at 0.1 mg/kg is 17%.

Q: What does the source list for `COc1ccc(C2=NNC(=O)CC2C)c2ccc(C(F)(F)F)nc12` (racemic)?
A: IC50 [1]: 970 nM; inhibition in vivo at 1 mg/kg (Rattus norvegicus): 68%; IC50 [2]: 350 nM; inhibition in vivo at 0.1 mg/kg (Cavia porcellus [3]): 99%; Ratio IC50 [5]: 2.5; inhibition in vivo at 1 mg/kg (Cavia porcellus [4]): ≥ 70%

Q: `COc1ccc(C2=NNC(=O)CC2C)c2[nH]c(C(F)(F)F)nc12` (racemic) was tested. Which IC50 [1] did it give?
A: The IC50 was 22200 nM.

Q: And the IC50 [2]?
A: Its IC50 is 300 nM.

Q: For `COc1ccc(C2=NNC(=O)CC2C)c2cc(C(F)(F)F)oc12` (racemic), which IC50 [1] is on record?
A: The IC50 was 19800 nM.

Q: What about the IC50 [2] of the same compound?
A: The IC50 was 380 nM.

Q: `CCc1cc2c(C3=NNC(=O)CC3C)ccc(OC)n2c1` (racemic) was tested. Which IC50 [1] did it give?
A: The IC50 was 20700 nM.

Q: And the IC50 [2]?
A: The IC50 was 3490 nM.
